Screens: PubChem, several laboratories
An excerpt weighted towards active compounds, which were near 1.9% of everything screened.
Ins promoter up = insulin promoter activators in MIN6 cells, imaging, high-content screening, mouse beta cells; z-score at 5 µM; MIN6 insulin promoter-GFP reporter; active compounds read high; hit rate 0.3% among 190,000;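 active means z-score above 3 at 5 µM with at least 500 cells counted in the well; inconclusive means wells under 500 cells, flagged as cytotoxic or low count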
MT stabilize HCS = microtubule stabilizers in HeLa cells, primary screen, imaging, high-content imaging; hit rate 0.83% among 200,000; HeLa tubulin immunostaining HCS, 24 h; share of cells brighter than vehicle mean+2SD; % tubulin-high responders, % at 10 µM;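 active means plate Z-score above 3 for both tubulin-high and condensed-nucleus cell shares, with cell loss under 80%, at 10 µM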;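 further: anti alpha tubulin signal scored within the nucleus-defined area of each cell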
b-catenin transl = modulators of beta-catenin nuclear translocation, primary screen, imaging, HeLa cells, immunofluorescence, high-content; nuclear translocation activity, % at 5 µM; hit rate 0.3% among 190,000;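 active means nuclear translocation activity above 50% at 5 µM, with a well cell count of 50 or more; inconclusive means wells under 50 cells across six images, flagged as toxic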;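 further: per-cell ratio of nuclear to cytoplasmic median beta-catenin stain intensity; plate controls were DMSO negative control for no effect and GSK-3 inhibitor IX positive control for full effect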
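Test system: human HeLa cells, native beta-catenin. Compound dosing: 5 µM primary single dose, 0.1% DMSO, 0.02–20 µM confirmation series. Incubation: compound exposure 24 h at 37°C. Detection: beta-catenin immunostaining with DAPI counterstain, 20x imaging, 6 fields/well. Read-out basis: Nuclear/cytoplasmic beta-catenin signal ratio, % activation.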
Autophagy HCS = autophagy modulators in MEF cells, primary screen, imaging, high-content, MEF GFP-LC3; hit rate 0.98% among 190,000; MEF GFP-LC3 puncta imaging; test concentration mostly 10 µM; calls only at 10 µM (by protocol);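 active means percentage of spot-positive cells more than 3 SD above its plate mean, without a fluorescence outlier flag or 80% toxicity; inconclusive means no clear call, values can overlap the other calls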;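 further: spot-positive cell cutoff set from DMSO-treated cells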
* hit, by the source's call; i = inactive; ? = inconclusive; . = no result given; + = active, no number.

SMILES | Ins promoter up | MT stabilize HCS | b-catenin transl | Autophagy HCS
COc1cccc(/C=N/n2c(SC)nnc2-c2ccccc2)c1O | -0.02 | 27 | 90* | i
COc1cc(CN2CCN(c3cccc(Cl)c3)CC2)cc(OC)c1OC | . | 46* | -2 | i
COc1cc(CC(=O)OCC(=O)c2ccc3c(c2)OCCO3)cc(OC)c1OC | ? | 17* | 158* | +
Fc1cccc(-c2cc3nc4c(c(N5CCC6(CC5)OCCO6)n3n2)CCCC4)c1 | -0.81 | 2 | 2 | +
CCOc1ccc(-n2c(SCC(=O)NC(C)CC)nc3n[nH]c(C)c3c2=N)cc1 (stereo not drawn) | 3* | 5 | -1 | i
O=C1NNC(c2ccccc2)=N/C1=C\c1ccco1 | 0.37 | . | -2 | .
O=C(NCc1cccnc1)/C(=C\c1ccc(-c2cccc(Cl)c2)o1)S(=O)(=O)c1ccccc1 | -0.16 | 52* | 17 | i
CCOC(=O)/C(=C\c1ccccc1)C(=O)c1cc(C(C)=O)c(Nc2ccccc2)s1 | 0.71 | 7 | . | +
Cc1ccc2nc(/C(C#N)=C\c3ccc(Oc4ccc(C(F)(F)F)cc4[N+](=O)[O-])cc3)[nH]c2c1 | -0.56 | 7 | 4 | i
CCOc1ccc2nc(NC(=S)N(C)C)sc2c1 | 1.1 | 1 | . | +
Cn1c(-c2cccc(Br)c2)n[nH]c1=O | . | 3 | 2 | i
Cc1cccc(-c2cc(C(=O)Nc3ccc4c(c3)OCCO4)c3ccccc3n2)c1 | 1.2 | 2 | 1 | i
COc1ccccc1-c1cc(C(=O)N/N=C/c2cccs2)c2ccccc2n1 | . | 2 | . | i
CC(C)Oc1ccccc1C1CC(=O)Nc2cc3c(cc21)OCCO3 (stereo not drawn) | -4.2 | 10 | 5 | i
CC1CCN(C(=O)CSc2nc(N)c3c4c(sc3n2)CN(C)CC4)CC1 | -0.8 | 3 | -2 | i
Cc1cc(N2C(=O)c3ccccc3C2=O)n(C)n1 | 3.8* | . | -5 | .
O=C1N=C(N2CCOCC2)S/C1=C\c1ccc(-c2ccccc2Cl)o1 | -0.08 | 8 | -1 | +
CCOC(=O)COc1ccccc1C1Nc2ccccc2C(=O)N1c1cccc(Cl)c1 (stereo not drawn) | . | 3 | . | i
COc1ccc(C=C2c3ccccc3C(=O)c3ccccc32)c(OC)c1 | ? | . | 82* | .
CCOc1ccc(S(=O)(=O)Nc2cccc(OC)c2)cc1 | 1.2 | 16* | . | i
O=C(NC1(C(F)(F)F)NC(=O)N(Cc2ccccc2)C1=O)c1cccs1 (stereo not drawn) | . | 3 | . | i
COc1ccc(C2CC(c3ccc4ccccc4c3)=NN2C(=O)CNC2CCCCC2)cc1 (stereo not drawn) | -0.75 | 3 | 0 | +
Cc1ccsc1/C=N/NC(=O)C1CC(=O)N(c2ccccc2)C1 (stereo not drawn) | . | 3 | 0 | i
COC(=O)c1ccc2nc(C)cc(Nc3ccccc3C)c2c1 | -0.47 | 4 | -4 | i
Cc1ccc(C(=O)Nc2cc3ccccc3oc2=O)cc1 | 0.36 | 33* | 84* | i
SMILES | Ins promoter up | MT stabilize HCS | b-catenin transl | Autophagy HCS
COC(=O)c1ccc(NC(=O)CN2CCN(c3ccc(Cl)cc3)CC2)cc1 | 1.7 | 3 | 1 | +
O=C1c2ccccc2C(O)N1Cc1cccs1 (stereo not drawn) | -0.75 | 3 | 0 | i
C=CCn1c(Oc2cc(C)ccc2C)nc2c1c(=O)n(C)c(=O)n2C | -0.49 | 3 | -1 | +
O=C(N/N=C/c1c[nH]c2ccccc12)c1cc(-c2ccc(-c3ccccc3)cc2)n[nH]1 | 0.3 | 12 | 13 | i
CCc1nnc(NC(=O)CSc2nnc(-c3ccccc3OC)n2-c2ccc(C)cc2)s1 | 0.59 | 2 | 2 | i
CN(C)CCN(C(=O)/C=C/c1cccs1)c1nc2c(F)cc(F)cc2s1 | 0.32 | 21* | . | i
CCOC(=O)c1oc2ccc(S(=O)(=O)n3nc(-c4ccc(OC)cc4)cc3N)cc2c1C | . | 13* | 1 | i
C#C[C@]1(O)CC[C@H]2[C@@H]3CCc4cc(OC)ccc4[C@H]3CC[C@@]21C | . | 5 | 1 | +
O=S(=O)(c1cccc(-c2nnc3n2CCCCC3)c1)N1CCCC1 | -0.81 | 5 | -4 | i
O=C(c1ccc2c(c1)OCO2)C1CCCN(C2CCN(CCc3ccccc3)CC2)C1 (stereo not drawn) | -0.62 | 2 | -4 | i
COc1cc(/C=C(\C#N)c2nc3ccc(C)cc3[nH]2)c([N+](=O)[O-])cc1OC | -0.66 | 3 | -1 | i
Nc1ccc(N2CCN(c3ccc(F)cc3)CC2)cc1 | -0.31 | 4 | -2 | i
Cc1cc(/C=C2\SC(=S)NC2=O)c(C)n1-c1ccccc1 | 0.97 | . | -4 | .
Cc1cccc(-n2c(C)cc(/C=N/n3cnnc3)c2C)c1 | -2.4 | 7 | 5 | i
O=C(COC(=O)/C=C/c1ccccc1)NCC1CCCO1 (stereo not drawn) | . | 3 | -2 | i
CCN1/C(=N\N)c2cccc3cccc1c23 | 1.8 | 19 | 0 | +
Cc1ccc(-c2cc(C(F)F)n3ncc(C(=O)Nc4c(C)nn(Cc5c(Cl)cccc5Cl)c4C)c3n2)cc1 | -0.83 | 6 | -3 | +
Cn1cccc1/C=C1\SC(=Nc2cccc(O)c2)NC1=O | 1.1 | . | 1 | .
C=CCn1c(-c2oc3nc(-c4ccccc4)cc(-c4ccccc4)c3c2N)n[nH]c1=S | 5.6* | 1 | . | i
CCOc1ccc(N2C(=O)CC(N(Cc3ccco3)C(=O)CC)C2=O)cc1 (stereo not drawn) | 0.38 | 4 | 0 | i
Cc1cc(C)c(C(=O)O)c(CC(C)(C)C(=O)O)c1 | 3.1* | . | -2 | .
CN(CCCN1CCOCC1)Cc1cn(C)nc1-c1ccccc1F | -0.08 | 4 | 0 | i
Cc1ccc(-c2cc(C(F)F)n3ncc(C(=O)N4CCc5ccccc54)c3n2)cc1 | -1.2 | 11* | 6 | +
O=C(Nc1cccnc1)c1cc(-c2ccccc2)on1 | 0.7 | 3 | -2 | i
Cc1cccc(CN2C(=O)c3ccccc3Sc3ccc(C(=O)NCCN4CCOCC4)cc32)c1 | 0.23 | 3 | 2 | i
SMILES | Ins promoter up | MT stabilize HCS | b-catenin transl | Autophagy HCS
NS(=O)(=O)c1ccc(CNC(=S)NC2CCCCC2)cc1 | 0.03 | . | 0 | .
Fc1ccc(Br)cc1C1C=C(c2cccnc2)Nc2ncnn21 (stereo not drawn) | 0.43 | 18* | . | i
COc1ccc(C2=Nn3c(nnc3-c3ccncc3)SC2)cc1OC | . | 5 | 5 | i
COC(=O)c1cc(C(=O)NCCN2C(=O)S/C(=C\c3cccs3)C2=O)cc([N+](=O)[O-])c1 | -0.96 | 2 | 2 | i
Cc1ccc(NC(=S)NC(=O)c2ccc(F)cc2)cc1S(=O)(=O)Nc1cccc(Cl)c1 | 0.78 | 20* | 5 | i
COc1ccc(S(=O)(=O)n2nc(OC(=O)c3c(-c4ccccc4Cl)noc3C)cc2N)cc1 | . | 5 | . | i
